In paper PMC11182071 (Journal of Enzyme Inhibition and Medicinal Chemistry, 2024):

How the values were obtained:
[1] = system: α-glucosidase; assay: α-Glucosidase inhibition assay; assay type: biochemical, yeast; settings: for α-glucosidase inhibition (% at 50 μM): mean ± SD, n=3
[2] = molecular target: T1, PTP1B (Homo sapiens, UniProt P18031); assay: Protein tyrosine phosphatase 1B inhibition assay; assay type: biochemical; settings: for inhibition at 50 µM: read-out: PTP1B inhibition (% at 50 μM)
T1 sequence (P18031 1-435): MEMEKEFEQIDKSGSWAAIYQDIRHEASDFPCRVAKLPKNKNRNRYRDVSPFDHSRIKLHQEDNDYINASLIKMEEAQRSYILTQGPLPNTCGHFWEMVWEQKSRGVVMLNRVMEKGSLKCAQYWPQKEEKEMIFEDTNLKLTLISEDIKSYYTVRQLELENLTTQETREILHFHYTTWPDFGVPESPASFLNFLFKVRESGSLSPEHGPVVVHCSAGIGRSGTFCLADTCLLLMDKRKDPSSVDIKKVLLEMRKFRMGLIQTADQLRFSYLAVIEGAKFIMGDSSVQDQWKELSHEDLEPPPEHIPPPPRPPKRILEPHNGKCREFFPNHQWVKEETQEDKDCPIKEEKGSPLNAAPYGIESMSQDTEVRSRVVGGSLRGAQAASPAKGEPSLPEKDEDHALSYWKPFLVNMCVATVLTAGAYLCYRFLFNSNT

[3] = molecular target: T1, PTP1B; assay: PTP1B inhibition kinetic assay; assay type: biochemical
How it was run: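 PTP1B at 100 nM reacted with p-nitrophenyl phosphate at 1, 2, 5 and 10 mM and test compound at 0, 0.5, 1.0 and 5.0 μM. Absorbance read every 3 min. Velocity taken from the time–Δabs plot. Inhibition mode from Lineweaver-Burk double-reciprocal plots; Ki from Dixon plots. Triplicate.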

[4] = molecular target: T2, α-amylase (Sus scrofa, UniProt P00690); assay: α-amylase inhibition assay; assay type: biochemical, porcine; settings: read-out: α-amylase inhibition (% at 250 μM)
T2 sequence (P00690 16-511): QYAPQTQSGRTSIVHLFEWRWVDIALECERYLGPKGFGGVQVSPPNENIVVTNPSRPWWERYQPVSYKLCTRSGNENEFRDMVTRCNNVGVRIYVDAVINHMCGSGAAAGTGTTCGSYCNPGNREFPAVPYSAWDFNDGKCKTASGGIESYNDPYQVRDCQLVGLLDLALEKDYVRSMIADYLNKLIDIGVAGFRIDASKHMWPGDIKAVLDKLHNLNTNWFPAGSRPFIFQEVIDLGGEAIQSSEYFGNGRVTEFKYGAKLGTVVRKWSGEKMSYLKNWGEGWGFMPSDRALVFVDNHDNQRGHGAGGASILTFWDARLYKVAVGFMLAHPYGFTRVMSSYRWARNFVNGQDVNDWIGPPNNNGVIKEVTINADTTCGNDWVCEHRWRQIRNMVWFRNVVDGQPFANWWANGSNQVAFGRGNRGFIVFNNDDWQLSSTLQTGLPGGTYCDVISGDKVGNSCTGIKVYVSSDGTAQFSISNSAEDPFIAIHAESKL

[5] = system: insulin-resistant HepG2 cells; assay: In vitro glucose consumption assay in insulin-resistant HepG2 cells; assay type: cell-based, human; settings: 24 h treatment; vs model group
How it was run: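 HepG2 seeded in 6-well plates at 1 × 10^5 cells/well for 24 h. Serum-starved 2 h, then made insulin-resistant with 1 × 10−6 mol/l insulin for 48 h at 37 °C, 5% CO2. Groups: control, model, low/middle/high dose of free or liposomal test compound (top 100 μg/mL), blank liposome. After 24 h treatment, medium glucose measured by glucose oxidase kit; consumption = blank-well minus sample-well glucose. Mean ± SD, n = 3.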

[6] = Solubility observations; assay type: physicochemical; settings: medium not stated

| α-glucosidase inhibition (% at 50 μM) [1] | inhibition at 50 µM [2] | inhibition at 250 µM [4] | SMILES | other results |
| --- | --- | --- | --- | --- |
| 96.51 ± 0.02% | – | – | C[C@H]1O[C@H](O[C@H]2[C@H](O)[C@@H](O)[C@@H](O[C@H]3[C@H](O)[C@@H](O)C(O)O[C@@H]3CO)O[C@@H]2CO)[C@H](O)[C@@H](O)[C@@H]1N[C@H]1C=C(CO)[C@@H](O)[C@H](O)[C@H]1O (stereo partly drawn) [Acarbose, reference compound] | – |
| 25.55 ± 1.75% | 67.1 ± 1.33% | – | CC(C)=C1CC([C@H]2CC[C@]3(C)[C@@H]2CC[C@@H]2C4=C(CC[C@]23C)C(C)(C)[C@@H]2CC[C@H]4O2)=CC1=O [Compound 5, gypensapogenin B] | – |
| 61.94 ± 1.54% | 83.49 ± 0.62% | 11.6 ± 1.24% | CC(C)=C[C@H]1C=C([C@H]2CC[C@]3(C)[C@@H]2CC[C@@H]2[C@@]4(C)CC[C@H](O)C(C)(C)[C@@H]4CC[C@]23C)C(=O)O1 [Compound 7, gypensapogenin D] | Ki [3]: 4.29 µM; Inhibition type against PTP1B (Lineweaver-Burk plot) ([3]; Lineweaver-Burk double reciprocal plot): competitive inhibitors; IC50 ([1]; read-out: α-glucosidase IC50, mean ± SD of three replications): 27.15 ± 0.17 µM; Glucose consumption in insulin-resistant HepG2 cells [5]: did not improve the reduction of glucose consumption; IC50 [2]: 8.17 ± 0.63 µM; Solubility [6]: poorly solubility |
| 25.80 ± 0.71% | 65.9 ± 1.69% | 31.81 ± 0.02% | CC(C)=C1CC=C([C@H]2CC[C@]3(C)[C@@H]2CC[C@@H]2C4=C(CC[C@]23C)C(C)(C)[C@@H]2CC[C@H]4O2)C1=O [Compound 4, gypensapogenin A] | – |
| 24.64 ± 0.65% | 78.9 ± 0.87% | – | CC(C)=C1CC=C([C@H]2CC[C@]3(C)[C@@H]2CC[C@@H]2[C@@]4(C)CC[C@H](O)C(C)(C)[C@@H]4CC[C@]23C)C1=O [Compound 6, gypensapogenin C] | – |
| – | – | – | [Na+].[Na+].[Na+].[O]=[V]([O-])([O-])[O-] [Na3VO4, reference compound] | PTP1B inhibition (% at 50 μM) ([2]; 50 μM, mean ± SD, n=3): 98.07 ± 0.51% |
